Results pooled from the literature.
Lines come from different studies, so protocols differ.
Target: Serine/threonine-protein kinase SIK3 (SIK3, Homo sapiens, UniProt Q9Y2K2)

CC(C)S(=O)(=O)c1ccc2nccc(Nc3ccc4sc(C5CCCC5)nc4c3)c2c1 — activity vs control (enzyme activity, inhibitor; 1 µM): 104%
CO[C@@H]1[C@H](N(C)C(=O)c2ccccc2)C[C@H]2O[C@]1(C)n1c3ccccc3c3c4c(c5c6ccccc6n2c5c31)C(=O)NC4 — inhibition (enzyme activity, inhibitor; 1 µM): 79%
CCCCC(=O)Nc1ccc(-c2ccc3ncn(CCC)c(=O)c3c2)cn1 — remaining binding (binding, competition with immobilised ligand; 0.5 µM): 100%
C#Cc1cc(-c2cc(Nc3nc(N[C@@H](C)c4ccc(F)cn4)ncc3Cl)n[nH]2)ccc1C=O — inhibition (enzyme activity, inhibitor; 0.2 µM): 31.1%
Cc1cc(O)c(-c2ccc([C@@H](C)CN(C)C)cc2)c2c1[nH]c(=O)c1sccc12 — inhibition (enzyme activity, inhibitor; 0.1 µM): -11.2%
CN1CCN(C(=O)c2ccc(NC(=O)Nc3ccc(N(C)c4ccnc(Nc5ccc(CS(C)(=O)=O)cc5)n4)cc3)cc2)CC1 — remaining binding (binding, competition with immobilised ligand; 1 µM): 86%
C=CC(=O)N1CCC([C@@H]2CCNc3c(C(N)=O)c(-c4ccc(Oc5ccccc5)cc4)nn32)CC1 — inhibition (enzyme activity, inhibitor; 1 µM): 9%
Cc1ccc(NC(=O)c2ccnc(C(F)(F)F)c2)cc1-c1cc(OCCO)nc(N2CCOCC2)c1 — remaining binding (binding, competition with immobilised ligand; 1 µM): 86%
C1=C/COCc2cc(ccc2OCCN2CCCC2)Nc2nccc(n2)-c2cccc(c2)COC/1 — remaining signal (cell-free assay; 0.1 µM): 83%
